Results reported in PubChem BioAssay AID504623 (Broad Institute, 2011).
Results filed as inconclusive are left out. The source made the active and inactive calls.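 Rule for the calls: active = mean replicate inhibition of at least 25% with at least 60% of replicates reaching that level; inconclusive = only one of the two criteria is met; inactive = neither criterion met.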

System: SUM159 tumorsphere formation, imaging count, 8-9 days
Test: inhibition of SUM159 tumorsphere formation, late-stage follow-up, orthogonal assay for breast cancer stem cell project, imaging, SUM159 cells, single point, dry powder (AID 504623)
Settings: at 25 µM; stronger effect = higher value
Procedure, shortened: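 Material: SUM159 tumorsphere culture. Buffer or medium: medium plus 0.5% methylcellulose. Timing: 8-day incubation, 37 °C. Detection: Brightfield imaging at 2x, 9 sites/well. Format: Low-attachment wells.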

Question: How did the inhibition turn out when `O=C(COc1c(Cl)cc(Cl)cc1Cl)N/N=C/c1ccc[nH]1` was run?
Answer: Its inhibition is -7.47% (inactive).

Question: With `O=C(COc1ccc(Cl)cc1Cl)N/N=C/c1ccc[nH]1` as the compound, how does the inhibition read?
Answer: Its inhibition is -22.3% (inactive).

Question: For `COc1cccc(OCc2ccc(C(=O)Nc3nc(C)cs3)o2)c1`, which inhibition is on record?
Answer: The inhibition was -6.02% (inactive).

Question: For `Cc1csc(NC(=O)c2ccc(COc3cccc(C#N)c3)o2)n1`, which inhibition is on record?
Answer: Its inhibition is 44.2%.

Question: `Cc1csc(NC(=O)c2ccc(COc3cccc(OC(F)(F)F)c3)o2)n1` was tested. Which inhibition did it give?
Answer: The inhibition was 22.2% (inactive).

Question: `Cc1csc(NC(=O)c2ccc(COc3ccccc3)o2)n1` was tested. Which inhibition did it give?
Answer: Its inhibition is 21.4% (inactive).

Question: Which inhibition does the source give for `Cc1cc(Cl)ccc1OCC(=O)N/N=C/c1ccc[nH]1` here?
Answer: The inhibition was 3.98% (inactive).

Question: With `CC(C)(C)c1ccc(C2CC2C(=O)N/N=C/c2ccc[nH]2)cc1` (centres undefined) as the compound, how does the inhibition read?
Answer: The inhibition was 62.8%.

Question: How did the inhibition turn out when `CC(C)c1ccc(/C=C/C(=O)Nc2ccccc2)cc1` was run?
Answer: Its inhibition is 62.4%.

Question: `O=C(/C=C/c1ccc(-c2ccccc2)cc1)NC1=NCCS1` was tested. Which inhibition did it give?
Answer: Its inhibition is 4.08% (inactive).

Question: How did the inhibition turn out when `CC(C)(C)c1ccc2c(c1)OC(C(=O)N/N=C/c1ccc[nH]1)CO2` (centres undefined) was run?
Answer: The inhibition was 34.1%.

Question: Which inhibition does the source give for `Cc1csc(NC(=O)c2ccc(COc3ccccc3F)o2)n1` here?
Answer: Its inhibition is 4.83% (inactive).

Question: `Cc1csc(NC(=O)c2ccc(COc3cccc(Cl)c3)o2)n1` was tested. Which inhibition did it give?
Answer: Its inhibition is 19.5% (inactive).

Question: Which inhibition does the source give for `CC(C)c1ccc(/C=C/C(=O)NC2=NCCS2)cc1` here?
Answer: The inhibition was 10.4% (inactive).
